Source: PubChem BioAssay (several laboratories)
RAM inhibit: blocks the yeast RAM network | hit rate 1.8% among 190,000 | inhibition, % at 50 µM | S. cerevisiae dse1pr::URA3 reporter, 5-FOA growth OD615, 2 d; analog-sensitive cbk1-as2 kinase mutant strain;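 active = inhibition above a set limit, 3 SD over mean compound inhibition, cut at about 8.4% in these data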;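 also: 0% = DMSO-only wells with no growth and 100% = 10 µM 1-NA-PP1 full growth; inhibition rescues growth on 5-FOA so higher OD means more RAM inhibition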
ABCB1 inh: blocks JC-1 efflux by human ABCB1 transporter | hit rate 0.067% among 190,000 | CCRF-Adr cells, flow cytometry | AID 1326 | inhibition, % at 6.6 µM; in the data active = inhibition above about 40%;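 also: 0% = vehicle and 100% = reference inhibitor; higher value means more JC-1 retained so stronger ABCB1 efflux block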
Lmaj promast: reduces viability of Leishmania major promastigotes; inhibition, % at 10 µM; hit rate 9% among 200,000; resazurin fluorescence viability; in the data active = inhibition above about 50%;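 also: promastigotes grown with compound for 44 hours at 28 °C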
ABCG2 inh: blocks JC-1 efflux by human ABCG2 transporter; Q9UNQ0; IgMXP3 cells, flow cytometry; inhibition, % at 6.6 µM; hit rate 0.1% among 190,000; AID 1325;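 active = inhibition above 80%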;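 also: 0% = DMSO and 100% = nicardipine control wells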
Target sequence (Q9UNQ0 whole entry, looked up): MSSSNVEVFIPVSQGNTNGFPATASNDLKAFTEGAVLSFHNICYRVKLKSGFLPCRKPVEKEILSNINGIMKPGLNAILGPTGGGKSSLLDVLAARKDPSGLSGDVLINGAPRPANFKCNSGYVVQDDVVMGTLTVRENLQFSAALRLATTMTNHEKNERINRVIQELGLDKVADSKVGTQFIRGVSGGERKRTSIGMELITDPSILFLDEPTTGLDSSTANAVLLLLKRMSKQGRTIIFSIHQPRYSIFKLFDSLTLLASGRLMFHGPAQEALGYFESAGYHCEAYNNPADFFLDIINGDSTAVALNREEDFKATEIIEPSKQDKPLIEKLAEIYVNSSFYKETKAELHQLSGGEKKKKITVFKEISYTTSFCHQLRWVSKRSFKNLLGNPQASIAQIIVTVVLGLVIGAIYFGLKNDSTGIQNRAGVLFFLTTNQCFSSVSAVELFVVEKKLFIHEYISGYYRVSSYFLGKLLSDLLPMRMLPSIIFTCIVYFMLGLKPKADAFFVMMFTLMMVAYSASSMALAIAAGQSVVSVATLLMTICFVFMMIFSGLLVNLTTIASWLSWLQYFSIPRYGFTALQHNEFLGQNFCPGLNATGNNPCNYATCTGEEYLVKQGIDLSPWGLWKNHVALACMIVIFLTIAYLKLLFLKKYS
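Assay system – ABCG2 IgMXP3 and barcoded ABCB1 CCRF-Adr cell mix · Input – 3 million cells/mL in well · Reagent – JC-1 fluorescent substrate · Compound – single test compound dose, 6.6 µM final · Timing – 10 min exposure at 25 °C with rotation, no wash · Detection – flow cytometry of retained JC-1 fluorescence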
WT yeast gro inh: growth inhibition of WT yeast, mitochondrial fusion screen; inhibition, % at 10 µM; mitochondrial fusion phenotypic screen, WT strain; hit rate 2.1% among 190,000; AID 1362; in the data active = inhibition above about 58%; tested in S. cerevisiae
Numbers without * were called inactive; · = no result shown. Most compounds without a hit are left out; they make up all but 12% or so of the library.

SMILES	RAM inhibit	ABCB1 inh	Lmaj promast	ABCG2 inh	WT yeast gro inh
COCc1cc(C(C)=O)ccc1OCC(=O)Nc1ccc(NC(C)=O)cc1	2	0	0	7	4
CCN1/C(=C\C(=S)Nc2ccccc2)Sc2ccccc21	4	-1	-1	-1	69*
S=c1[nH]nc(-c2ccccn2)n1/N=C/c1cccc2ccccc12	-1	-2	50*	-12	-10
CC(=O)Nc1cccc(C(=O)/C=C/c2ccc(Br)cc2)c1	1	2	100*	37	7
COC(=O)c1ccc(NC(=S)NC2CCCCC2)cc1	0	1	87*	9	8
Cc1ccc(S(=O)(=O)N2CCCCC2C(=O)NCc2ccco2)cc1 (stereo not drawn)	0	0	1	0	0
Cc1ccc(N(C(=O)c2nsc(Cl)c2Cl)C(C(=O)NC2CCCC2)c2ccc(O)cc2)cc1C (stereo not drawn)	5	3	76*	7	6
OC(CNCc1ccccc1Cl)C(F)(F)F (stereo not drawn)	0	1	-2	3	8
CC1=NNC(=O)C(CC(=O)Nc2ccc(Cl)c(Cl)c2)C1 (stereo not drawn)	0	0	-9	16	11
S=C(NCc1ccco1)N1CCN(c2ccccc2Cl)CC1	0	0	-9	19	72*
COc1c(O)ccc(C2NC(=O)NC(C)=C2C(=O)Nc2ccccc2C)c1[N+](=O)[O-] (stereo not drawn)	2	0	-2	2	0
CN1CCN(c2cc3c(c4c2[nH]c2ccccc24)C(=O)CC(C)(C)C3)CC1	3	2	95*	4	20
C=C(C)c1cccc(C(C)(C)NC(=O)Nc2ccccc2OCC)c1	6	0	55*	4	10
Cc1ccc(NC(=O)CN2CCC(NC(=O)Cc3ccccc3)CC2)c(C)c1	3	·	70*	4	-1
Cc1ccc(N2C(=O)c3cccc4c(Oc5ccccc5[N+](=O)[O-])ccc(c34)C2=O)c(C)c1	4	1	97*	4	3
CCCCNC(=O)CCC(=O)Nc1ccc2nc(N3CCCCC3)cc(C)c2c1	2	1	7	11	3
CC1CCN(S(=O)(=O)c2ccc(Cl)cc2Br)CC1	1	1	4	3	25
CCOc1cc(N2CCOCC2)c(OCC)cc1NC(=O)c1ccc(C)cc1	3	0	10	1	-1
Clc1cccc(Cl)c1Cn1cnc2c(N3CCCCCC3)ncnc21	-1	1	5	25	75*
COc1cc(/C=N/NC(=S)N/N=C/c2cc(OC)c(OC)c(OC)c2)cc(OC)c1OC	6	-1	55*	20	14
Cc1ccc(-n2nnnc2SCc2ccccn2)cc1C	0	0	1	2	·
Cc1ccc(N(C)C(=O)N2CCN(S(=O)(=O)c3ccc4ccccc4c3)CC2)cc1	4	2	18	2	29
CSc1cccc(NC(=S)N(Cc2ccccc2)Cc2cccnc2)c1	3	1	96*	-1	30
COc1cc(C(=O)Oc2ccccc2/C=N/NC(=O)c2ccc(Cl)cc2)cc(OC)c1OC	4	10	93*	32	3
O=C(c1ccccc1F)N(NC(=O)C(O)(c1ccccc1)c1ccccc1)c1ccccc1	3	0	8	0	-5
SMILES	RAM inhibit	ABCB1 inh	Lmaj promast	ABCG2 inh	WT yeast gro inh
Cc1ccccc1NC(=S)N1CCN(Cc2ccccc2)CC1	0	1	-3	6	18
COc1cccc(C(=O)N(Cc2cc3cc(C)ccc3[nH]c2=O)CC2CCCO2)c1 (stereo not drawn)	0	0	75*	4	4
Clc1ccc(CN2C3=NCCCN3c3ccccc32)cc1Cl	0	1	51*	2	6
COc1ccc(CN(CC2CCC(C(=O)O)CC2)C(=S)Nc2cccc(C)c2)cc1 (stereo not drawn)	-1	1	3	3	6
CCN1CCCC(OC(=O)c2cc(-c3ccc(C)cc3)nc3ccccc23)C1 (stereo not drawn)	1	2	84*	6	30
CCN(CC)c1ccc(CNc2nc3ccccc3n2CCN2CCCCC2)cc1	-1	3	100*	8	56
CN1CCN(S(=O)(=O)c2ccc(Cc3ccc(S(=O)(=O)N4CCN(C)CC4)cc3)cc2)CC1	0	0	65*	31	-11
O=[N+]([O-])c1c(NCCO)cc(N2CCCCC2)c2nonc12	1	0	9	5	-9
COC(=O)c1c(NC(NC(=O)C(C)C)C(Cl)(Cl)Cl)sc2c1CCCC2 (stereo not drawn)	3	0	48	3	77*
Cc1cc(C)n2nc(S(=O)(=O)NC3CCCCC3)nc2n1	0	-3	-3	-3	1
O=c1ccc(C(F)(F)F)cn1Cc1cc(=O)n2cc(Br)ccc2n1	0	0	-4	0	-13
O=C(COC(=O)c1cc[n+]([O-])cc1)NCCc1ccc(Cl)cc1Cl	2	1	-1	2	-3
O=c1c2ccccc2sn1-c1ccc(S(=O)(=O)N2CCCC2)cc1	4	-4	-9	-11	-3
Cn1cc(C(=O)CCl)c2ccccc21	0	0	92*	1	-18
O=[N+]([O-])c1cccc2c(N3CCCC3)ccnc12	1	0	88*	2	9
CCOC(=O)N1CCN(CC(O)COc2cc(C)ccc2C(C)C)CC1 (stereo not drawn)	3	·	4	8	1
CC(C)N1CC=C2C(C#N)=C(N)C(C#N)(C#N)[C@H](c3ccoc3)[C@H]2C1	1	1	-2	4	24
Cc1cccc(NC(=S)NC2CCCCCC2)c1C	-2	1	82*	5	67
COc1ccc(-c2nc(=S)c3c([nH]2)Oc2ccc(C)cc2C3)cc1O	3	-2	97*	-14	13
CCC(=O)Nc1ccc(C(=O)N/N=C/c2ccc([N+](=O)[O-])cc2)cc1	1	0	-4	2	11
CCN1CCN(c2cc(C)c3cc(NC(=S)N4CCCC4)ccc3n2)CC1	3	1	5	0	-6
Cc1cc([N+](=O)[O-])nn1CC(=O)NCc1cccs1	1	0	-6	0	27
CCn1cc(C(=O)NCCCN2CCN(C)CC2)c(=O)c2cc(S(=O)(=O)N3CCc4ccccc4C3)ccc21	2	0	5	0	-4
CCN1CCN(C(=O)N2CCOCC2)CC1	2	0	-4	0	-10
C=C(C)C1CC=C(C)/C(=N/NC(=O)c2ccc(NC(=O)c3cccc(C)c3)cc2)C1 (stereo not drawn)	0	1	100*	7	27
O=S(=O)(c1ccc(-c2ccccc2)cc1)N1CCOCC1	1	1	-6	10	16
